Values joined by “and” are separate entries in the source; they are usually repeats but may differ in a detail not shown here. Equal entries are not always repeated.
Tests used:
[1] = system: L1210; experiment: Inhibitory activity against L1210 cell growth; type: functional, cell-based; settings: Mus musculus
How it was run: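 L1210 cells were grown in RPMI 1640 with 2 mM glutamine and 20% heat-inactivated horse serum at 37 °C under 5% CO2. Drug was added in DMSO (0.5% final) to exponential cells seeded at 0.8×10^5 cells/mL. Coulter counts were done in triplicate at 48 h. IC50 was taken from a regression of probit % growth inhibition against log dose, from one experiment.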

[2] = system: P388; experiment: (§1) Compound was evaluated in vivo for antitumor activity after intraperitoneal administration against P388/L-PAM(14) for mortality range at an optimal dose of 5 mg/kg/injection; type: functional, Mus musculus
[3] = system: P388; experiment: Compound was evaluated in vivo for antitumor activity after intraperitoneal administration against P388 (1303) for total dose at an optimal dose of 5 mg/kg/injection; type: functional, Mus musculus
[4] = system: P388; experiment: Compound was evaluated in vivo for antitumor activity after intraperitoneal administration against P388 (1313) for total dose at an optimal dose of 5 mg/kg/injection; type: functional, Mus musculus
[5] = system: P388; experiment: (§2) Compound was evaluated in vivo for antitumor activity after intraperitoneal administration against P388/L-PAM(14) for change in body weight at an optimal dose of 5 mg/kg/injection; type: functional, Mus musculus
[6] = system: P388; experiment: (§3) Compound was evaluated in vivo for antitumor activity after intraperitoneal administration against P388/L-PAM(14) for tumor free survivors at an optimal dose of 5 mg/kg/injection; type: functional, Mus musculus
[7] = system: P388; experiment: as §1; type: functional, Mus musculus; remark: listed apart in the source
[8] = system: P388; experiment: as §2; type: functional, Mus musculus; remark: listed apart in the source
[9] = system: P388; experiment: Compound was evaluated in vivo for antitumor activity after intraperitoneal administration against P388/L-PAM(12 for change in body weight at an optimal dose of 1 mg/kg/injection; type: functional, Mus musculus
[10] = system: P388; experiment: Compound was evaluated in vivo for antitumor activity after intraperitoneal administration against P388/L-PAM(12 for mortality range at an optimal dose of 5 mg/kg/injection; type: functional, Mus musculus
[11] = system: P388; experiment: (§4) Compound was evaluated in vivo for antitumor activity after intraperitoneal administration against P388/L-PAM(14) for % increase in life span at an optimal dose of 5 mg/kg/injection; type: functional; settings: Mus musculus, P388, ip
[12] = system: P388; experiment: Compound was evaluated in vivo for antitumor activity after intraperitoneal administration against P388/L-PAM(12 for median day of death at an optimal dose of 1 mg/kg/injection; type: functional, Mus musculus
[13] = system: P388; experiment: Compound was evaluated in vivo for antitumor activity after intraperitoneal administration against P388/L-PAM(12) for tumor free survivors at an optimal dose of 1 mg/kg/injection; type: functional, Mus musculus
[14] = system: P388; experiment: Compound was evaluated in vivo for antitumor activity after intraperitoneal administration against P388/L-PAM(14) for median day of death at an optimal dose of 5 mg/kg/injection; type: functional, Mus musculus
[15] = system: P388; experiment: Compound was evaluated in vivo for antitumor activity after intraperitoneal administration against P388 (1303) for median day of death at an optimal dose of 5 mg/kg/injection; type: functional, Mus musculus
[16] = system: P388; experiment: as §3; type: functional, Mus musculus; remark: listed apart in the source
[17] = system: P388; experiment: as §4; type: functional; settings: Mus musculus, P388, ip; remark: listed apart in the source
[18] = system: P388; experiment: Compound was evaluated in vivo for antitumor activity after intraperitoneal administration against P388/L-PAM(12) for % increase in life span at an optimal dose of 1 mg/kg/injection; type: functional; settings: Mus musculus, P388, ip
[19] = system: P388; experiment: Compound was evaluated in vivo for antitumor activity after intraperitoneal administration against P388 (1303) for change in body weight at an optimal dose of 5 mg/kg/injection; type: functional, Mus musculus
[20] = system: P388; experiment: Compound was evaluated in vivo for antitumor activity after intraperitoneal administration against P388/L-PAM(12) for total dose at an optimal dose of 5 mg/kg/injection; type: functional, Mus musculus
[21] = system: P388; experiment: Compound was evaluated in vivo for antitumor activity after intraperitoneal administration against P388/L-PAM(14) for total dose at an optimal dose of 5 mg/kg/injection; type: functional, Mus musculus
[22] = system: P388; experiment: Compound was evaluated in vivo for antitumor activity after intraperitoneal administration against P388 (1303) for % increase in life span at an optimal dose of 5 mg/kg/injection; type: functional; settings: Mus musculus, P388, ip
[23] = system: P388; experiment: Compound was evaluated in vivo for antitumor activity after intraperitoneal administration against P388 (1303) for mortality range at an optimal dose of 5 mg/kg/injection; type: functional, Mus musculus
[24] = system: P388; experiment: Compound was evaluated in vivo for antitumor activity after intraperitoneal administration against P388 (1303) for tumor free survivors at an optimal dose of 5 mg/kg/injection; type: functional, Mus musculus
[25] = system: P388; experiment: (§5) Compound was evaluated in vivo for antitumor activity after intraperitoneal administration against P388 (1303) for tumor free survivors at an optimal dose of 1 mg/kg/injection; type: functional, Mus musculus
[26] = system: P388; experiment: (§6) Compound was evaluated in vivo for antitumor activity after intraperitoneal administration against P388 (1303) for median day of death at an optimal dose of 1 mg/kg/injection; type: functional, Mus musculus
[27] = system: P388; experiment: (§7) Compound was evaluated in vivo for antitumor activity after intraperitoneal administration against P388 (1303) for change in body weight at an optimal dose of 1 mg/kg/injection; type: functional, Mus musculus
[28] = system: P388; experiment: Compound was evaluated in vivo for antitumor activity after intraperitoneal administration against P388 (1303) for total dose at an optimal dose of 1 mg/kg/injection; type: functional, Mus musculus
[29] = system: P388; experiment: Compound was evaluated in vivo for antitumor activity after intraperitoneal administration against P388/L-PAM for total dose at an optimal dose of 1 mg/kg/injection; type: functional, Mus musculus
[30] = system: P388; experiment: as §7; type: functional, Mus musculus; remark: listed apart in the source
[31] = system: P388; experiment: (§8) Compound was evaluated in vivo for antitumor activity after intraperitoneal administration against P388 (1303) for % increase in life span at an optimal dose of 1 mg/kg/injection; type: functional; settings: Mus musculus, P388, ip
[32] = system: P388; experiment: as §8; type: functional; settings: Mus musculus, P388, ip; remark: listed apart in the source
[33] = system: P388; experiment: as §6; type: functional, Mus musculus; remark: listed apart in the source
[34] = system: P388; experiment: as §5; type: functional, Mus musculus; remark: listed apart in the source
[35] = system: P388; experiment: (§9) Compound was evaluated in vivo for antitumor activity after intraperitoneal administration against P388 (1303) for mortality range at an optimal dose of 1 mg/kg/injection; type: functional, Mus musculus
[36] = system: P388; experiment: as §9; type: functional, Mus musculus; remark: listed apart in the source
[37] = system: Mus musculus; experiment: Compound was evaluated in vivo for antitumor activity against colon adenocarcinoma after injecting the compound intraperitoneally for median tumor burden; type: functional
[38] = system: Mus musculus; experiment: Compound was evaluated in vivo for antitumor activity against colon adenocarcinoma after injecting the compound intraperitoneally for toxicity related death.; type: functional
[39] = system: Mus musculus; experiment: Compound was evaluated in vivo for antitumor activity against colon adenocarcinoma after injecting the compound intraperitoneally for optimal dose; type: functional
[40] = system: Mus musculus; experiment: Compound was evaluated in vivo for antitumor activity against colon adenocarcinoma after injecting the compound intraperitoneally for total dose.; type: functional
[41] = system: Mus musculus; experiment: Compound was evaluated in vivo for antitumor activity against colon adenocarcinoma after injecting the compound intraperitoneally for percent T/C; type: functional

COC1=CC(=O)c2ncnc(OCCOCCOCCO)c2C1=O
IC50 [1]: > 10 µg/mL and > 29.6 µM

COC1=CC(=O)c2ncnc(NCCO)c2C1=O
IC50 [1]: 1.78 µg/mL and 7.13 µM

CN(C)CCCNc1ncnc2c1C(=O)C(N1CCCCC1)=CC2=O
IC50 [1]: 0.406 µg/mL and 1.17 µM

O=C1C(N2CC2)=C(N2CC2)C(=O)c2ncncc21
IC50 [1]: 80 nM

COC1=CC(=O)c2ncnc(NCCN(C)C)c2C1=O
IC50 [1]: 0.316 µg/mL and 1.14 µM

N[C@@H](Cc1ccc(N(CCCl)CCCl)cc1)C(=O)O [MELPHALAN]
Mortality [2]: 19 days
Total dose [3]: 5 mg/kg
Total dose [4]: 5 mg/kg
Change in body weight [5]: 0 g mouse-1
Survivors [6]: 0
Mortality [7]: 34 days
Change in body weight [8]: 0.4 g mouse-1
Change in body weight [9]: 0.6 g mouse-1
Mortality [10]: 31 days
ILS at 5 mg/kg [11]: 121%
Median day of death [12]: 15
Survivors [13]: 0
Median day of death [14]: 16
Median day of death [15]: 24
Survivors [16]: 0
ILS at 5 mg/kg [17]: 14%
ILS at 1 mg/kg [18]: 15%
Change in body weight [19]: 0.1 g mouse-1
Total dose [20]: 5 mg/kg
Total dose [21]: 5 mg/kg
ILS at 5 mg/kg [22]: 118%
Mortality [23]: 34 days
Survivors [24]: 0

COC1=CC(=O)c2ncnc(NCCCN(C)CCCNc3ncnc4c3C(=O)C(OC)=CC4=O)c2C1=O
IC50 [1]: 1250 nM

CCN(CC)CCCC(C)Nc1ncnc2c1C(=O)C(OC)=CC2=O (configuration not stated)
IC50 [1]: 0.435 µg/mL and 1.26 µM

COc1cccc2c1C(=O)c1c(O)c3c(c(O)c1C2=O)C[C@@](O)(C(=O)CO)C[C@@H]3O[C@H]1C[C@H](N)[C@H](O)[C@H](C)O1 [DOXORUBICIN]
IC50 [1]: 0.028 µg/mL and 48 nM

COC1=CC(=O)c2ncnc(NCCCN(C)C)c2C1=O
IC50 [1]: 0.501 µg/mL and 1.73 µM

CCN(CC)CCNc1ncnc2c1C(=O)C(OC)=CC2=O
IC50 [1]: 0.281 µg/mL and 898 nM

COC(=O)C(CC(C)C)NC(=O)C(CC(C)C)Nc1ncnc2c1C(=O)C(OC)=CC2=O (configuration not stated)
IC50 [1]: 0.581 µg/mL and 1.3 µM

CCCC(=O)OCCNc1ncnc2c1C(=O)C(OC)=CC2=O
IC50 [1]: 0.85 µg/mL and 2.66 µM

COC(=O)CNc1ncnc2c1C(=O)C(OC)=CC2=O
IC50 [1]: 1.2 µg/mL and 4.26 µM

COc1cccc2c1C(=O)c1c(O)c3c(c(O)c1C2=O)C[C@@](O)(C(C)=O)C[C@@H]3O[C@H]1C[C@H](N)[C@H](O)[C@H](C)O1 [DAUNORUBICIN]
Survivors [25]: 0
Median day of death [26]: 19.5
Change in body weight [27]: 1.4 g mouse-1
Total dose [28]: 4 mg/kg
Total dose [29]: 4 mg/kg
Change in body weight [30]: 0.3 g mouse-1
ILS at 1 mg/kg [31]: 63%
ILS at 1 mg/kg [32]: 79%
Median day of death [33]: 18
Survivors [34]: 0
Mortality [35]: 20 days
Mortality [36]: 27 days

CN(CCCNc1ncnc2c1C(=O)C(N1CC1)=C(N1CC1)C2=O)CCCNc1ncnc2c1C(=O)C(N1CC1)=C(N1CC1)C2=O
IC50 [1]: 4.8 nM

O=c1[nH]cc(F)c(=O)[nH]1 [FLUOROURACIL]
Tumor burden [37]: 60 mg
Toxicity [38]: 0
Optimal dose [39]: 70 mg/kg
Total dose [40]: 140 mg/kg
T/C [41]: 14%

COC1=CC(=O)c2ncnc(NCCCn3cnc4c(N)ncnc43)c2C1=O
IC50 [1]: > 10 µg/mL and > 24.6 µM

COC(=O)C(Nc1ncnc2c1C(=O)C(OC)=CC2=O)C(C)C (configuration not stated)
IC50 [1]: 0.825 µg/mL and 2.59 µM

CCN(CC)CCCNc1ncnc2c1C(=O)C(OC)=CC2=O
IC50 [1]: 0.393 µg/mL and 1.24 µM
